Compound activity as filed in PubChem BioAssay.
TMEM16A inh: blocks the mouse calcium-activated chloride channel TMEM16A. hit rate 1.2% among 310,000. HEK293 TMEM16A/YFP iodide influx fluorescence, ionomycin. normalized B-score (activity score, 25-100; higher = stronger inhibition) at 10 µM. Q8BHY3. AID 588511;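 active = ratio plate-corrected score three or more library SD toward inhibition, starting fluorescence score within five deviations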;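 note: score derived from kinetic fluorescence span divided by baseline fluorescence per well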
CHT inh: human CHT choline transport inhibition; hit rate 0.86% among 310,000; B-score at 10 µM; CHT-expressing cells, membrane potential dye, choline response; active compounds read low; Q9GZV3;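 active = B-score over 3 SD under the library average, and starting fluorescence ratio not unusually high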;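 note: choline stimulus applied at its EC90 after an EC20 pre-addition; B-score computed on integrated fluorescence ratio after choline addition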
ANO1 activ: activates or potentiates the mouse TMEM16A chloride channel | HEK293 TMEM16A/YFP-H148Q/I152L, iodide quench fluorescence; active compounds read low | hit rate 0.3% among 340,000 | AID 623877 | Q8BHY3 | B-score at 10 µM;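 active = fluorescence-ratio B-score plate-corrected deviation score at least 3 library SD below zero, with starting fluorescence score within 5 deviations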;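 note: channel opened by trigger with iodide after compound preincubation; score built on the fluorescence ratio of max minus min over baseline; more negative score means more quench and so TMEM16A activation or potentiation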
IMP-1 inh: blocks Pseudomonas aeruginosa IMP-1 metallo-beta-lactamase. AID 1556. purified IMP-1, nitrocefin hydrolysis, epi-absorbance fluorescence. inhibition, % at 5.6 µM. hit rate 0.45% among 290,000;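 active = inhibition above the mean plus 3 SD of all compounds in the same screening run, cut at about 4.5% in these data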;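 note: 0% = IMP-1 with DMSO and 100% = DMSO wells lacking enzyme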
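System: purified IMP-1; amount: IMP-1 0.2 nM before substrate addition; compound: single dose, 5.6 µM; times: 25 °C, 15 min preincubation, 25 min reaction; signal: Epi-absorbance via hydrolysed-nitrocefin quenching of white-plate fluorescence, 480/530 nm, EDTA stop; benchmarks: DMSO with and without IMP-1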
CHT PAM: human CHT allosteric activation; CHT-expressing cells, membrane potential dye, choline EC20; active compounds read high; LV-AA mutant CHT in HEK293 cells; Q9GZV3; hit rate 0.49% among 310,000; B-score at 10 µM;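 active = initial fluorescence not abnormally high and integrated response B-score, plate-corrected, over 3 SD above library mean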
VIM-2 inh: blocks Pseudomonas aeruginosa VIM-2 metallo-beta-lactamase; purified VIM-2, nitrocefin hydrolysis, epi-absorbance fluorescence; inhibition, % at 5.6 µM; hit rate 0.89% among 290,000;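 active = inhibition above the mean of all tested compounds plus 3 SD, cutoff set per screening run, cut at about 7.5% in these data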;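 note: red hydrolysis product quenches plate fluorescence so inhibitors raise well fluorescence; 0% = enzyme with DMSO and 100% = DMSO without enzyme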
TMEM16A reconf: reconfirmed blocker of mouse TMEM16A calcium-activated chloride channel | shares compounds with TMEM16A inh | HEK293 TMEM16A/YFP-H148Q, iodide quench fluorescence; ionomycin added to raise cell calcium | inhibition, % at 10 µM | hit rate 39% among 2,300;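 active = mean duplicate percent inhibition, scaled so buffer wells are 0 and the reference blocker 100, over three buffer SD above buffer mean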
HEK293 Ca mobil: calcium mobilization counter-screen hit for TMEM16A inhibitor series; shares compounds with TMEM16A inh; hit rate 2% among 2,300; TMEM16A/YFP HEK293, Fluo4 calcium mobilization; AID 652231; calcium response (% of ionomycin), % at 10 µM;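 active = duplicate-averaged calcium signal over 20% of the ionomycin maximum, relative to buffer baseline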;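 note: each well's signal is peak minus trough fluorescence divided by its pre-addition baseline; 0% = buffer wells and 100% = ionomycin wells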
YFP-HEK293 quench: parental YFP-HEK293 iodide quench counter-screen activity | YFP ratio F(max-min)/F0 at 10 µM | 2,300 tested, under 10 active | ionomycin | shares compounds with TMEM16A inh;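 active = yellow fluorescent protein signal ratio exceeding the buffer control mean by over 5 SD of those controls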;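 note: ratio is mean of duplicate wells from kinetic YFP trace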
ClC-1 rat inh: blocks the rat ClC-1 voltage-dependent chloride channel; shares compounds with TMEM16A inh; CHO ClC-1-YFP, iodide influx fluorescence quench; iodide control reads 0, buffer control 100; ratio percent, % at 10 µM; 2,300 tested, under 10 active; AID 652236;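 active = duplicate-mean ratio percent above the mean of iodide-only control wells, which defines zero, plus 5 of their SD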;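 note: higher percent means stronger block of ClC-1 iodide influx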
* hit, by the source's call; i = inactive; . = not tested or not shown. Hits are enriched below; roughly 3.4% of the tested compounds scored in any of these assays.

SMILES | TMEM16A inh | CHT inh | ANO1 activ | IMP-1 inh | CHT PAM | VIM-2 inh | TMEM16A reconf | HEK293 Ca mobil | YFP-HEK293 quench | ClC-1 rat inh
O=C(c1sc2cc(Cl)ccc2c1Cl)N1CCN(CCc2ccccn2)CC1 | i | i | i | 0 | i | -1 | . | . | . | .
CCOC(=O)/C(=N\Nc1ccccc1)S(=O)(=O)c1ccccc1 | i | i | i | 1 | i | -3 | . | . | . | .
Cn1nc(C(F)(F)F)c(-c2ccccc2)c1NC(=O)CCC(=O)O | i | i | i | -2 | i | -2 | . | . | . | .
COCCNC(=O)C1CCCN(S(=O)(=O)c2c(C)noc2/C=C/c2cccs2)C1 (configuration not stated) | i | i | i | -1 | i | -1 | . | . | . | .
Cc1ccc(C(C)C)cc1OCC(=O)Nc1ccc(N2CCCCC2)cc1 | 25* | i | i | . | i | . | i | i | -0.69 | 0
Cc1ccccc1SCC(=O)OCC(=O)N(C)c1c(N)n(Cc2ccccc2)c(=O)[nH]c1=O | i | i | i | . | i | . | . | . | . | .
O=C(Nc1ccccc1)N(Cc1ccccc1)CC(O)C(F)(F)F (configuration not stated) | i | i | i | -2 | i | -5 | . | . | . | .
Cc1ccc(CNC(=O)C2CCCN(Cc3cnn(-c4ccccc4)c3-n3cccc3)C2)cc1 (configuration not stated) | i | i | i | -2 | i | 1 | . | . | . | .
Cn1c(=O)c2c(nc(NCCCO)n2C/C=C/c2ccccc2)n(C)c1=O | 100* | i | i | 2 | i | -3 | i | i | -1.1 | -6
CN(C)c1ccc(N=C/C=C2\N(C)c3ccccc3C2(C)C)cc1 | i | i | i | -2 | i | -3 | i | i | -0.52 | 46
COc1cc(OC)cc(-c2c(-c3cccs3)c3cc(-c4ccc(CN5CCOCC5)cc4)ccc3n2C)c1 | . | . | i | . | . | . | . | . | . | .
Cc1ccccc1N1CCN(S(=O)(=O)Cc2ccccc2)CC1 | i | i | i | 0 | i | -1 | . | . | . | .
Cc1cc(C(=O)OCC(=O)Nc2ccc(F)cc2F)c(C)o1 | 100* | i | i | -2 | i | -1 | i | i | -0.87 | -16
Nc1c(C(=O)Nc2nc3ccccc3s2)sc2nc(-c3cccs3)ccc12 | i | i | i | -1 | i | -1 | i | i | -0.62 | 20
O=C(Nc1cccc(Br)c1)c1cc2ccccc2o1 | 25* | i | i | -1 | i | 1 | i | i | -0.9 | -9
CCS(=O)(=O)N1CCN(S(=O)(=O)c2ccc(Cl)s2)CC1 | i | i | i | -2 | i | -2 | . | . | . | .
COc1cc(/C=C2\C(=O)ON=C2c2ccccc2)cc(Br)c1O | i | i | i | -4 | i | -4 | . | . | . | .
CC(=O)c1ccc(NC(=S)NC(C)CCc2ccccc2)cc1 (configuration not stated) | 25* | i | i | -2 | i | -2 | i | i | -1.1 | -1
CCOC(=O)C(=O)Nc1ccc(S(=O)(=O)Nc2ncccn2)cc1 | 25* | i | i | -3 | i | -1 | i | i | -1.1 | 2
COc1ccccc1OCC(=O)Nc1oc(-c2ccccc2)c(-c2ccccc2)c1C#N | 25* | i | i | -3 | i | -3 | 29%* | i | -0.65 | -15
CCC(C)NS(=O)(=O)c1ccc(S(=O)(=O)N2CCCC3(CCCCC3)C2)cc1 (configuration not stated) | 100* | i | i | -3 | i | -1 | 52%* | i | -1.1 | -30
